ChEMBL document CHEMBL3046780, “Syntheses and herbicidal activity of new triazolopyrimidine-2-sulfonamides as acetohydroxyacid synthase inhibitor” (Bioorg Med Chem, 2010)

What was measured:
Polygonum humifusum [1] = assay: Post-emergence herbicidal activity against Polygonum humifusum assessed as growth inhibition at 75 g ai/ha measured 15 days post compound treatment under green house conditions; type: functional; conditions: 360 h, read-out: GI
In short: (§1)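 Compounds formulated as 100 g/L emulsifiable concentrate (DMF solvent, Tween-80 emulsifier), diluted with water, sprayed post-emergence on pot-grown weeds in clay soil (pH 6.5, 1.6% organic matter). Seeds sown 1-3 cm deep, grown at 15-30 °C. Dicots were treated at the 2-leaf stage and monocots at the 1-leaf stage. Untreated and DMF-treated controls were included. Injury was rated visually 15 days after treatment.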

Polygonum humifusum [2] = assay: Post-emergence herbicidal activity against Polygonum humifusum assessed as growth inhibition at 37.5 g ai/ha measured 15 days post compound treatment under green house conditions; type: functional; conditions: 360 h, read-out: GI; in short: as §1
Galium aparine [3] = assay: Post-emergence herbicidal activity against Galium aparine assessed as growth inhibition at 75 g ai/ha measured 15 days post compound treatment under green house conditions; type: functional; conditions: 360 h, read-out: GI; in short: as §1
Galium aparine [4] = assay: Post-emergence herbicidal activity against Galium aparine assessed as growth inhibition at 150 g ai/ha measured 15 days post compound treatment under green house conditions; type: functional; conditions: 360 h, read-out: GI; in short: as §1
Galium aparine [5] = assay: Post-emergence herbicidal activity against Galium aparine assessed as growth inhibition at 37.5 g ai/ha measured 15 days post compound treatment under green house conditions; type: functional; conditions: 360 h, read-out: GI; in short: as §1
Eclipta prostrata [6] = assay: Post-emergence herbicidal activity against Eclipta prostrata assessed as growth inhibition at 150 g ai/ha measured 15 days post compound treatment under green house conditions; type: functional; conditions: 360 h, read-out: GI; in short: as §1
Amaranthus retroflexus [7] = assay: Post-emergence herbicidal activity against Amaranthus retroflexus assessed as growth inhibition at 150 g ai/ha measured 15 days post compound treatment under green house conditions; type: functional; conditions: 360 h, read-out: GI; in short: as §1
Brassica juncea = assay: Post-emergence herbicidal activity against Brassica juncea assessed as growth inhibition at 150 g ai/ha measured 15 days post compound treatment under green house conditions; type: functional; conditions: 360 h, read-out: GI; in short: as §1
Poa annua = assay: Post-emergence herbicidal activity against Poa annua assessed as growth inhibition at 150 g ai/ha measured 15 days post compound treatment under green house conditions; type: functional; conditions: 360 h, read-out: GI; in short: as §1
Digitaria sanguinalis = assay: Post-emergence herbicidal activity against Digitaria sanguinalis (hairy crabgrass) assessed as growth inhibition at 150 g ai/ha measured 15 days post compound treatment under green house conditions; type: functional; conditions: 360 h, read-out: GI; in short: as §1
Echinochloa crus-galli = assay: Post-emergence herbicidal activity against Echinochloa crus-galli (barnyard grass) assessed as growth inhibition at 150 g ai/ha measured 15 days post compound treatment under green house conditions; type: functional; conditions: 360 h, read-out: GI; in short: as §1
Chenopodium album [8] = assay: Post-emergence herbicidal activity against Chenopodium album assessed as growth inhibition at 37.5 g ai/ha measured 15 days post compound treatment under green house conditions; type: functional; conditions: 360 h, read-out: GI; in short: as §1
Cyperus iria [9] = assay: Post-emergence herbicidal activity against Cyperus iria assessed as growth inhibition at 150 g ai/ha measured 15 days post compound treatment under green house conditions; type: functional; conditions: 360 h, read-out: GI; in short: as §1
Cyperus iria [10] = assay: Post-emergence herbicidal activity against Cyperus iria assessed as growth inhibition at 75 g ai/ha measured 15 days post compound treatment under green house conditions; type: functional; conditions: 360 h, read-out: GI; in short: as §1
Cyperus iria [11] = assay: Post-emergence herbicidal activity against Cyperus iria assessed as growth inhibition at 37.5 g ai/ha measured 15 days post compound treatment under green house conditions; type: functional; conditions: 360 h, read-out: GI; in short: as §1
Cerastium arvense [12] = assay: Post-emergence herbicidal activity against Cerastium arvense assessed as growth inhibition at 150 g ai/ha measured 15 days post compound treatment under green house conditions; type: functional; conditions: 360 h, read-out: GI; in short: as §1
Cerastium arvense [13] = assay: Post-emergence herbicidal activity against Cerastium arvense assessed as growth inhibition at 75 g ai/ha measured 15 days post compound treatment under green house conditions; type: functional; conditions: 360 h, read-out: GI; in short: as §1
Cerastium arvense [14] = assay: Post-emergence herbicidal activity against Cerastium arvense assessed as growth inhibition at 37.5 g ai/ha measured 15 days post compound treatment under green house conditions; type: functional; conditions: 360 h, read-out: GI; in short: as §1
Polygonum humifusum [15] = assay: Post-emergence herbicidal activity against Polygonum humifusum assessed as growth inhibition at 150 g ai/ha measured 15 days post compound treatment under green house conditions; type: functional; conditions: 360 h, read-out: GI; in short: as §1
Eclipta prostrata [16] = assay: Post-emergence herbicidal activity against Eclipta prostrata assessed as growth inhibition at 75 g ai/ha measured 15 days post compound treatment under green house conditions; type: functional; conditions: 360 h, read-out: GI; in short: as §1
Eclipta prostrata [17] = assay: Post-emergence herbicidal activity against Eclipta prostrata assessed as growth inhibition at 37.5 g ai/ha measured 15 days post compound treatment under green house conditions; type: functional; conditions: 360 h, read-out: GI; in short: as §1
Rumex acetosa [18] = assay: Post-emergence herbicidal activity against Rumex acetosa assessed as growth inhibition at 150 g ai/ha measured 15 days post compound treatment under green house conditions; type: functional; conditions: 360 h, read-out: GI; in short: as §1
Rumex acetosa [19] = assay: Post-emergence herbicidal activity against Rumex acetosa assessed as growth inhibition at 75 g ai/ha measured 15 days post compound treatment under green house conditions; type: functional; conditions: 360 h, read-out: GI; in short: as §1
Rumex acetosa [20] = assay: Post-emergence herbicidal activity against Rumex acetosa assessed as growth inhibition at 37.5 g ai/ha measured 15 days post compound treatment under green house conditions; type: functional; conditions: 360 h, read-out: GI; in short: as §1
Amaranthus retroflexus [21] = assay: Post-emergence herbicidal activity against Amaranthus retroflexus assessed as growth inhibition at 75 g ai/ha measured 15 days post compound treatment under green house conditions; type: functional; conditions: 360 h, read-out: GI; in short: as §1
Amaranthus retroflexus [22] = assay: Post-emergence herbicidal activity against Amaranthus retroflexus assessed as growth inhibition at 37.5 g ai/ha measured 15 days post compound treatment under green house conditions; type: functional; conditions: 360 h, read-out: GI; in short: as §1
Chenopodium album [23] = assay: Post-emergence herbicidal activity against Chenopodium album assessed as growth inhibition at 150 g ai/ha measured 15 days post compound treatment under green house conditions; type: functional; conditions: 360 h, read-out: GI; in short: as §1
Chenopodium album [24] = assay: Post-emergence herbicidal activity against Chenopodium album assessed as growth inhibition at 75 g ai/ha measured 15 days post compound treatment under green house conditions; type: functional; conditions: 360 h, read-out: GI; in short: as §1
[25] = biological target: T1, Acetolactate synthase, chloroplastic (Arabidopsis thaliana, UniProt P17597)
T1 sequence (P17597 whole entry): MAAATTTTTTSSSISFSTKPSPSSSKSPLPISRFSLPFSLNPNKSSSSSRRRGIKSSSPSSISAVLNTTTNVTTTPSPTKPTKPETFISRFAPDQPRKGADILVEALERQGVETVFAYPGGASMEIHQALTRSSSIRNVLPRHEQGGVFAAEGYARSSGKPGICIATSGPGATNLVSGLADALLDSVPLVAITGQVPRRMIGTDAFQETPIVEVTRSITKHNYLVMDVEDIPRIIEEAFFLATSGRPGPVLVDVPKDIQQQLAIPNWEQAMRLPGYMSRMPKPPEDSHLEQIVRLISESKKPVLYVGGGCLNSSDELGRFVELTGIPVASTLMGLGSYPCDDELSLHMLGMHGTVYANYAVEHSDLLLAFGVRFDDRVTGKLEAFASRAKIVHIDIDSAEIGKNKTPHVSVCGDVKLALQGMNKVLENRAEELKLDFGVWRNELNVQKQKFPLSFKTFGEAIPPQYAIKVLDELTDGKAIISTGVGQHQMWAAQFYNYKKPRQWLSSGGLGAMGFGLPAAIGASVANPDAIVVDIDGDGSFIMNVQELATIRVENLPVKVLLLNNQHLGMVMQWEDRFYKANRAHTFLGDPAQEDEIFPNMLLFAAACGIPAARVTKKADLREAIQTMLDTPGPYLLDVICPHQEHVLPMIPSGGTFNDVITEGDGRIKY

## COC(=O)c1cccc(Cl)c1NS(=O)(=O)c1nc2nc(OC)ccn2n1
Polygonum humifusum [1]
  inhibition of growth at 75 g/ha: 50%
Polygonum humifusum [2]
  inhibition of growth at 37.5 g/ha: 50%
Galium aparine [3]
  inhibition of growth at 75 g/ha: ≥ 90%
Galium aparine [4]
  inhibition of growth at 150 g/ha: ≥ 90%
Galium aparine [5]
  inhibition of growth at 37.5 g/ha: ≥ 80%
Eclipta prostrata [6]
  inhibition of growth at 150 g/ha: ≥ 90%
Amaranthus retroflexus [7]
  inhibition of growth at 150 g/ha: ≥ 80%
Brassica juncea
  inhibition of growth at 150 g/ha: ≥ 90%
Poa annua
  inhibition of growth at 150 g/ha: < 50%
Digitaria sanguinalis
  inhibition of growth at 150 g/ha: < 50%
Echinochloa crus-galli
  inhibition of growth at 150 g/ha: 50%
Chenopodium album [8]
  inhibition of growth at 37.5 g/ha: ≥ 80%
Cyperus iria [9]
  inhibition of growth at 150 g/ha: 50%
Cyperus iria [10]
  inhibition of growth at 75 g/ha: 50%
Cyperus iria [11]
  inhibition of growth at 37.5 g/ha: 50%
Cerastium arvense [12]
  inhibition of growth at 150 g/ha: ≥ 90%
Cerastium arvense [13]
  inhibition of growth at 75 g/ha: ≥ 80%
Cerastium arvense [14]
  inhibition of growth at 37.5 g/ha: ≥ 80%
Polygonum humifusum [15]
  inhibition of growth at 150 g/ha: 50%
Eclipta prostrata [16]
  inhibition of growth at 75 g/ha: ≥ 80%
Eclipta prostrata [17]
  inhibition of growth at 37.5 g/ha: 50%
Rumex acetosa [18]
  inhibition of growth at 150 g/ha: ≥ 80%
Rumex acetosa [19]
  inhibition of growth at 75 g/ha: ≥ 80%
Rumex acetosa [20]
  inhibition of growth at 37.5 g/ha: ≥ 80%
Amaranthus retroflexus [21]
  inhibition of growth at 75 g/ha: ≥ 80%
Amaranthus retroflexus [22]
  inhibition of growth at 37.5 g/ha: ≥ 80%
Chenopodium album [23]
  inhibition of growth at 150 g/ha: ≥ 90%
Chenopodium album [24]
  inhibition of growth at 75 g/ha: ≥ 90%
[25]
  Ki: 1610 nM
